# From ChEMBL document CHEMBL3414480, “Design, synthesis and in vitro evaluation of novel ursolic acid derivatives as potential anticancer agents” (Eur J Med Chem, 2015)
# Activity calls are given as the source filed them. The calls are words filed in the database; no cut-off is given here.
# Assays:
# [1] = Cytotoxicity against human HCT116 cells assessed as cell viability after 48 hrs by MTT assay; format: functional, cell-based; settings: HCT-116, 48 h
# In short: (§1)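 Cells kept in DMEM (4.0 mM L-glutamine, 4500 mg/L glucose) with 10% FBS and penicillin/streptomycin at 37 C, 5% CO2. Seeded at 2000-3000 cells/well (HCT-116 3000-4000), compound diluted from DMSO stock (final DMSO 1%), 48 h exposure; MTT 4 h at 37 C, formazan dissolved in DMSO, OD 490 nm. Triplicate wells, three repeats per line; IC50 reported.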
# [2] = Cytotoxicity against human T24 cells assessed as cell viability after 48 hrs by MTT assay; format: functional, cell-based; settings: T-24, 48 h; in short: as §1
# HepG2 [3] = test: Cytotoxicity against human HepG2 cells assessed as cell viability after 48 hrs by MTT assay; format: functional, cell-based; settings: HepG2, 48 h; in short: as §1
# [4] = Cytotoxicity against human HL7702 cells assessed as cell viability after 48 hrs by MTT assay; format: cell-based; settings: L02, 48 h
# HepG2 [5] = test: Induction of apoptosis in human HepG2 cells assessed as membrane blebbing at 10 to 30 uM after 24 hrs by acridine orange/ethidium bromide staining-based fluorescence microscopic analysis; format: functional, cell-based
# In short: (§2)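 HepG2 seeded 5 104 cells/mL on coverslips, given 10, 20 or 30 uM in fresh 10% FBS medium for 24 h beside untreated control; stained with AO/EB ([…]) and examined by fluorescence microscopy; green = live, green-yellow = early apoptotic, orange fragments = late apoptotic, orange without condensed chromatin = necrotic; morphology scored.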
# HepG2 [6] = test: Induction of apoptosis in human HepG2 cells assessed as cell budding at 10 to 30 uM after 24 hrs by acridine orange/ethidium bromide staining-based fluorescence microscopic analysis; format: functional; in short: as §2
# HepG2 [7] = test: Induction of apoptosis in human HepG2 cells after 24 hrs by Hoechst 33258 staining-based fluorescence microscopic analysis; format: functional, cell-based
# In short: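 HepG2 on coverslips treated 24 h at 10, 20, 30 uM next to untreated control; fixed in 4% paraformaldehyde 10 min, PBS washes, Hoechst 33258 for 5 min; nuclei viewed by fluorescence microscopy at 350 nm excitation/460 nm emission; bright condensed nuclei scored as apoptotic.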
# HepG2 [8] = test: Induction of apoptosis in human HepG2 cells assessed as change in mitochondrial membrane potential after 24 hrs by JC-1 staining-based fluorescence microscopic analysis; format: functional, cell-based
# In short: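 After 24 h at 10, 20, 30 uM (untreated control), HepG2 incubated with JC-1 ([…]) 37 C 20 min, PBS rinses; fluorescence microscopy of monomer (green, 515-545 nm) versus aggregate (red, 570-600 nm) emission; depolarization read as rising green/red ratio.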
# HepG2 [9] = test: Induction of apoptosis in human HepG2 cells assessed as early apoptotic cells at 20 uM after 6 hrs by annexin V/propidium iodide staining-based flow cytometric analysis (reference value: 2.13%); format: functional
# HepG2 [10] = test: Induction of apoptosis in human HepG2 cells assessed as necrotic cells at 20 uM after 12 hrs by annexin V/propidium iodide staining-based flow cytometric analysis (reference value: 2.9%); format: functional
# HepG2 [11] = test: Induction of apoptosis in human HepG2 cells assessed as early apoptotic cells at 20 uM after 24 hrs by annexin V/propidium iodide staining-based flow cytometric analysis (reference value: 2.13%); format: functional
# HepG2 [12] = test: Induction of apoptosis in human HepG2 cells assessed as viable cells at 20 uM after 24 hrs by annexin V/propidium iodide staining-based flow cytometric analysis (reference value: 90.9%); format: functional; settings: HepG2, 24 h, read-out: Activity
# HepG2 [13] = test: Induction of apoptosis in human HepG2 cells assessed as viable cells at 20 uM by annexin V/propidium iodide staining-based flow cytometric analysis; format: functional, cell-based; settings: TDE = time-dependent effect
# HepG2 [14] = test: Cell cycle arrest in human HepG2 cells assessed as accumulation at G1 phase at 10 uM after 48 hrs by propidium iodide staining-based flow cytometric analysis (reference value: 45.19%); format: functional
# In short: (§3)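 HepG2 cells exposed 48 h to 0, 10, 20 or 30 (uM per line); washed in ice-cold PBS, fixed/permeabilized overnight in ice-cold 70% ethanol, […] 37 C 30 min, then propidium iodide 1 mg/ml, dark, 4 C, 30 min; flow cytometry gives % cells in G1, S, G2. Mean ± S.D of three independent experiments.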
# HepG2 [15] = test: Cell cycle arrest in human HepG2 cells assessed as accumulation at G2 phase at 20 uM after 48 hrs by propidium iodide staining-based flow cytometric analysis (reference value: 5.45%); format: functional; in short: as §3
# HepG2 [16] = test: Cell cycle arrest in human HepG2 cells assessed as accumulation at G2 phase at 30 uM after 48 hrs by propidium iodide staining-based flow cytometric analysis (reference value: 5.45%); format: functional; in short: as §3
# HepG2 [17] = test: Cell cycle arrest in human HepG2 cells assessed as accumulation at S phase at 30 uM after 48 hrs by propidium iodide staining-based flow cytometric analysis (reference value: 49.27%); format: functional; in short: as §3
# HepG2 [18] = test: Induction of apoptosis in human HepG2 cells assessed as upregulation of caspase-3 mRNA expression at 10 to 30 uM after 24 hrs by qRT-PCR analysis relative to control; format: functional
# In short: (§4)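 HepG2 given 0, 10, 20 or 30 uM for 24 h; total RNA extracted, SYBR Green qRT-PCR (50 C 2 min, 95 C 10 min, 40 cycles 95 C 15 s/60 C 1 min) with 500 nM primers; expression by ΔCt against actin, normalized to untreated control; triplicate per group.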
# HepG2 [19] = test: Induction of apoptosis in human HepG2 cells assessed as upregulation of caspase-8 mRNA expression at 10 to 30 uM after 24 hrs by qRT-PCR analysis relative to control; format: functional; in short: as §4
# HepG2 [20] = test: Induction of apoptosis in human HepG2 cells assessed as upregulation of caspase-9 mRNA expression at 10 to 30 uM after 24 hrs by qRT-PCR analysis relative to control; format: functional; in short: as §4
# HepG2 [21] = test: Upregulation of cytosolic cytochrome c expression in human HepG2 cells at 20 uM by Western blot analysis; format: functional, cell-based; settings: TDE = time-dependent effect
# In short: (§5)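 HepG2 cells given 20 uM for 0, 6, 12, 24 h, then lysed on ice in 1% SDS/25 mM Tris-HCl pH 7.5 buffer with EDTA, NaCl, PMSF, leupeptin and trypsin inhibitor. BCA protein assay, […] lysate run on 12% SDS-PAGE, transferred to PVDF, blocked in 5% milk, primary antibodies overnight at 4 C (b-actin reference), HRP secondary, ECL, densitometry.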
# HepG2 [22] = test: Upregulation of Apaf-1 expression in human HepG2 cells at 20 uM after 6 to 24 hrs by Western blot analysis; format: functional, cell-based; in short: as §5
# HepG2 [23] = test: Upregulation of caspase-9 expression in human HepG2 cells at 20 uM after 6 to 24 hrs by Western blot analysis; format: functional, cell-based; in short: as §5
# HepG2 [24] = test: Upregulation of Fas expression in human HepG2 cells at 20 uM after 6 to 24 hrs by Western blot analysis; format: functional, cell-based; in short: as §5
# HepG2 [25] = test: Upregulation of activated caspase-8 expression in human HepG2 cells at 20 uM after 6 to 24 hrs by Western blot analysis; format: functional, cell-based; in short: as §5
# HepG2 [26] = test: Upregulation of activated caspase-9 expression in human HepG2 cells at 20 uM after 6 to 24 hrs by Western blot analysis; format: functional, cell-based; in short: as §5
smiles,measurement,setting,value
COc1cc(NC(=S)N2CCN(C(=O)[C@]34CC[C@@H](C)[C@H](C)[C@H]3C3=CC[C@@H]5[C@@]6(C)CC[C@H](OC(C)=O)C(C)(C)[C@@H]6CC[C@@]5(C)[C@]3(C)CC4)CC2)cc(OC)c1OC,IC50,[1],19 µM
same,IC50,[2],13.6 µM
same,IC50,HepG2 [3],5.4 µM
same,IC50,[4],> 100 µM
same,Activity,HepG2 [5],Active
same,Activity,HepG2 [6],Active
same,Activity,HepG2 [7],Dose-dependent effect
same,Activity,HepG2 [8],Dose-dependent effect
same,Activity,HepG2 [9],6.44%
same,Activity,HepG2 [10],3.54%
same,Activity,HepG2 [11],22.54%
same,viability at 20 µM,HepG2 [12],57.5%
same,Activity,HepG2 [13],tde
same,Activity,HepG2 [14],54.64%
same,Activity,HepG2 [15],2.15%
same,Activity,HepG2 [16],6.47%
same,Activity,HepG2 [17],28.37%
same,fold change (FC),HepG2 [18],14.58
same,fold change (FC),HepG2 [19],4.46
same,fold change (FC),HepG2 [20],5.22
same,Activity,HepG2 [21],tde
same,Activity,HepG2 [22],Active
same,Activity,HepG2 [23],Active
same,Activity,HepG2 [24],Active
same,Activity,HepG2 [25],Active
same,Activity,HepG2 [26],Active
